Source: PubChem BioAssay
In the library only some 1.5% were active in any assay of this set; here they are far more common.
TbHK1 inh – T. brucei hexokinase 1 inhibition | AID 1430 | 0.11% of 220,000 active | recombinant TbHK1, G6PDH-coupled NADH A340 | inhibition, % at 10 µM;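 active means inhibition of 50% or more in the single-dose primary screen; inactive means inhibition below 50%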
S1P4 antagonist – human S1P4 receptor antagonism; AID 1510; S1P4-expressing cells, antagonist mode, reporter read-out; inhibition, % at 4.98 µM; O95977; 0.26% of 220,000 active; in the data active means inhibition above about 29%;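 further: 0% = wells stimulated with agonist and 100% = vehicle wells without agonist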
Target sequence (O95977 whole entry, looked up): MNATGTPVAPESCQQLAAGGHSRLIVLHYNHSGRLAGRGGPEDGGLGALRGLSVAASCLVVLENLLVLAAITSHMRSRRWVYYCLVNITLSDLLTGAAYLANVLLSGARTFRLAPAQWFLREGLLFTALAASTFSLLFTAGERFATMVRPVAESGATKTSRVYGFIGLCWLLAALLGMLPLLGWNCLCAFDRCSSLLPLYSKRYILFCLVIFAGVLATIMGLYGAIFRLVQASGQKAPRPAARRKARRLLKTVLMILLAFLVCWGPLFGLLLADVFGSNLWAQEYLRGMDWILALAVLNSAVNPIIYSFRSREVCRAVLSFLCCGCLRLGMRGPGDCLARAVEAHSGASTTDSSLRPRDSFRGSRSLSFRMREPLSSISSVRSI
TNF death inh – inhibitors of TNF-alpha induced necroptosis in Jurkat FADD-/- cells. Jurkat FADD-/- TNF necroptosis rescue, ATP luminescence, 24 h; 0 = TNF only, 100 = no-TNF cells. activation (protection from cell death), % at 10 µM. 0.068% of 220,000 active. AID 463075;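 active means activation, meaning protection from cell death, of at least 50% relative to plate controls; inactive means activation below 50%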;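 further: necroptosis triggered by 40 ng/mL TNF-alpha added together with compound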
Dynein transport – blocks dynein driven cargo transport along microtubules. 3617.4 mouse cells, GR-EGFP nuclear translocation imaging; test concentration mostly 20 µM; stimulated with dexamethasone, 1 µM; hits give low values. z-score, hits read low. 0.47% of 220,000 active. AID 1381;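 active means plate z-score of nuclear minus cytoplasmic receptor signal below a set negative limit, without overly bright fluorescence or cell loss, cut at about -3.5 in these data, passing the limit was not always enough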;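 further: z-score of nuclear minus cytoplasmic ring GR-EGFP intensity difference per well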
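Medium: Induction medium lacking tetracycline, stripped serum | Probe or stimulus: 1.0 µM final dexamethasone stimulus | Schedule: 48 h induction, then 1 h compound, then 30 min agonist, 37 °C | Signal: Automated 10x imaging of fixed Hoechst-stained cells | Evaluation: Per-cell GR-EGFP intensity, nucleus versus surrounding cytoplasmic ring, well-averaged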
zVAD death inh – L929 zVAD cell death inhibition. L929 zVAD necroptosis rescue, ATP luminescence, 24 h; with zVAD 60 µM. viability rescue, % at 10 µM. 0.38% of 220,000 active. AID 1377;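 active means activation, scaled between plate controls, above about 75%, limit read from the data; inactive means activation under that limit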;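 further: 0% = zVAD with DMSO and 100% = DMSO alone without zVAD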
S1P4 ag – human S1P4 receptor agonism. O95977. S1P4-expressing cell line, agonist reporter assay. activation, % at 4.98 µM. 0.35% of 220,000 active. AID 1509; in the data active means activation above about 11%;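 further: 0% = DMSO vehicle and 100% = reference agonist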
Numbers without * were called inactive; i = inactive; . = no result given.

SMILES | TbHK1 inh | S1P4 antagonist | TNF death inh | Dynein transport | zVAD death inh | S1P4 ag
COc1ccc(CCNc2nc(=S)[nH]c3cc(OC)c(OC)cc23)cc1OC | -12 | -15 | -2 | -0.1 | 82* | 0
c1ccc2c(N3CCCCC3)nnc(N3CCCCC3)c2c1 | -4 | 2 | 78* | 1.4 | -1 | -1
COc1ccc(NC(=O)C2CCN(S(=O)(=O)c3cccnc3)CC2)cc1Cl | 2 | 17 | 0 | -0.87 | . | 2
COc1ccc(C(C(=O)NC2CCCCC2)N(C(=O)CCl)c2ccc(OC)cc2)cc1 (configuration not stated) | 34 | 1 | -11 | -0.68 | 1 | 2
CCOC(=O)c1ccc2c(c1)N(CC)/C(=C\C=C1/SC(=S)N(CC)C1=O)N2CC | -11 | 2 | -9 | -6* | -1 | 3
Cc1ccc(-c2csc3ncnc(SCC(=O)Nc4nnc(C)s4)c23)cc1 | -2 | 4 | -1 | -0.17 | 1 | 0
Cc1ccc(-c2cc(-c3ccccc3)nc(Cl)n2)cc1 | -3 | -3 | -4 | -0.92 | 0 | 1
CCN(CC)c1ccc2cc(-c3nnc(-c4ccccc4)o3)c(=O)oc2c1 | 5 | 6 | 0 | -4.5* | 1 | 1
CC(=O)c1sc2nsc(SCCN3CCCCC3)c2c1N | -24 | 16 | -4 | -0.49 | 0 | -1
COc1ccc(C(=O)OCC(=O)NC(=O)NC2CCCC2)c(OC)c1 | 9 | -20 | 0 | 0.19 | 12 | 1
Cc1cccc2c1NC(=O)C2(c1ccc(O)cc1)c1ccc(O)cc1 | -4 | 98* | -9 | -0.47 | 0 | -5
CC(C)C[C@H](N)c1nnc(S(=O)(=O)Cc2ccc(F)cc2)o1 | -2 | -14 | -11 | -3.7* | 4 | 0
Cn1nnnc1SCc1ccccc1F | -1 | -14 | 25 | 0.77 | 77* | 0
O=C1C(CSCc2ccccc2)NC(=S)N1c1ccccc1 (configuration not stated) | -9 | 7 | -1 | -0.29 | 1 | 0
CCc1ccc(NC(=O)CSc2nc3ccccc3c(=O)n2CCCN2CCC(C)CC2)cc1 | 8 | 8 | -3 | -0.59 | 8 | 0
Fc1ccc(C2=CSC3=NCCN23)cc1 | -2 | 2 | -1 | -0.56 | -1 | 1
Cc1nc2ccc(NC(=O)c3cc([N+](=O)[O-])cc([N+](=O)[O-])c3Cl)cc2s1 | 3 | 66* | -3 | -3.6* | 12 | 6
COc1cccc(NC(=O)c2cc(-c3cccnc3)nc3c(Cl)cccc23)c1 | -6 | 0 | -7 | 1.4 | 84* | 0
C/C(=N/NS(=O)(=O)c1ccccc1)c1ccc(NC(=O)C2CC2)cc1 | -11 | -2 | 0 | 0.13 | 0 | -1
COC(=O)c1sc(S(=O)(=O)N2CCC(C(=O)O)CC2)c(C(=O)OC)c1C | -1 | 7 | 0 | 0.58 | 83* | 3
CCC(C)c1ccc(O)c(NC(=O)c2cncc(Br)c2)c1 (configuration not stated) | 9 | 0 | 78* | 0.82 | 2 | 2
COc1ccc(-c2c(C#N)c(N)nc3c2CCC3)cc1 | -5 | -19 | -2 | 0.77 | 1 | 1
CC(=O)Nc1cc(OC(C)=O)c2nonc2c1OC(C)=O | -10 | 109* | -17 | -5.1* | -1 | -3
O=C(Cn1cnc2ccc(Cl)cc2c1=O)c1cccs1 | 0 | -15 | 67* | 0.13 | 1 | -3
O=S(=O)(Nc1ccccc1)c1ccc2c(c1)CCO2 | 35 | 4 | 52* | -1.7 | 9 | 1
SMILES | TbHK1 inh | S1P4 antagonist | TNF death inh | Dynein transport | zVAD death inh | S1P4 ag
Cc1ccc(NC(=O)C2CCCN2C(=O)NC2CCCCC2)c(C)c1 (configuration not stated) | -6 | -9 | -1 | -0.49 | 0 | -2
Cc1noc(C)c1C(=O)Nc1nnc(-c2ccccc2)s1 | -29 | 102* | -1 | i | 0 | -1
O=C1N/C(=C/c2ccc(N3CCOCC3)o2)C(=O)N1c1ccccc1 | -8 | 9 | 1 | -6.2* | 0 | 0
Nc1nc(N)nc(COc2ccccc2)n1 | -4 | 1 | -1 | -0.2 | 1 | 0
Cc1nc2cc(-c3ccc(Cl)cc3)nn2c(NCCN(C)C)c1C | -9 | 11 | -12 | 1.1 | 15 | 0
Cc1ccc(-n2sc3ccccc3c2=O)cc1 | 66* | 29 | -7 | -1.5 | 0 | -2
Cc1ccc(CC(=O)Nc2cc([N+](=O)[O-])ccc2F)cc1 | -2 | -26 | 9 | -0.5 | 1 | 2
COc1ccc2nc(NC(=O)CCn3cccc3)sc2c1 | -1 | 9 | 6 | 0.19 | 92* | 0
COc1ccc(Br)cc1/C=C/C(=O)c1ccc(NC(C)=O)cc1 | -16 | 5 | -7 | -3.5* | 88* | 2
O=C(NCC1CCCO1)C(c1ccc(F)cc1)N(C(=O)Cn1nnc(-c2ccc(F)cc2)n1)c1cccc(O)c1 (configuration not stated) | -7 | 5 | -1 | -0.95 | 0 | 3
O=C(CN1CCN(C(c2ccccc2)c2ccccc2)CC1)N1N=CCC1c1ccccc1 (configuration not stated) | -9 | 1 | 68* | -0.24 | 0 | 0
O=C(COc1ncnc2ccccc12)Nc1cc([N+](=O)[O-])ccc1F | -4 | 9 | 8 | -0.71 | 1 | -1
Cc1ccc(NC(=O)C2COc3ccccc3O2)nc1 (configuration not stated) | 14 | 10 | 89* | -0.8 | 1 | 0
COc1ccc(CC(=O)NCc2csc(-c3cccs3)n2)cc1OC | -19 | -16 | 3 | -0.15 | 1 | -2
Cc1nc(COC(=O)c2ccc(CO)cc2)cs1 | 4 | 2 | 1 | -0.37 | 0 | 0
CCN(CC)c1ccc2cc(-c3nnc(-c4ccc(Br)cc4)o3)c(=O)oc2c1 | 26 | 5 | 0 | -5.7* | 0 | 0
CC1(C)C=C(c2ccc(O)cc2)CC(C)(C)N1 | 3 | 14 | 0 | -0.79 | 0 | 20*
CC(=O)NC(Cc1ccccc1)C(=O)N1CCN(C(=O)c2ccco2)CC1 (configuration not stated) | 6 | 22 | 0 | -0.52 | 0 | -3
COc1cccc(OCCOCCOc2ccc(C)cc2[N+](=O)[O-])c1 | 1 | -2 | 1 | 0.52 | 1 | 1
CCOC(=O)c1c(NC(=S)NCc2ccccc2)sc2c1CCN(C(=O)OCC)C2 | -22 | 0 | 1 | 0.26 | 0 | 1
